Source: ChEMBL document CHEMBL1156021, “Design, synthesis, and evaluation of novel 3-amino-4-hydrazine-cyclobut-3-ene-1,2-diones as potent and selective CXCR2 chemokine receptor antagonists” (Bioorg Med Chem Lett, 2009)

Tests used:
[1] = target: T1, C-X-C chemokine receptor type 2 (Homo sapiens, UniProt P25025); experiment: Displacement of [125I]IL-8 from human CXCR2 expressed in mouse BaF3 cells by liquid scintillation counting; assay type: cell-based
T1 sequence (P25025 whole entry): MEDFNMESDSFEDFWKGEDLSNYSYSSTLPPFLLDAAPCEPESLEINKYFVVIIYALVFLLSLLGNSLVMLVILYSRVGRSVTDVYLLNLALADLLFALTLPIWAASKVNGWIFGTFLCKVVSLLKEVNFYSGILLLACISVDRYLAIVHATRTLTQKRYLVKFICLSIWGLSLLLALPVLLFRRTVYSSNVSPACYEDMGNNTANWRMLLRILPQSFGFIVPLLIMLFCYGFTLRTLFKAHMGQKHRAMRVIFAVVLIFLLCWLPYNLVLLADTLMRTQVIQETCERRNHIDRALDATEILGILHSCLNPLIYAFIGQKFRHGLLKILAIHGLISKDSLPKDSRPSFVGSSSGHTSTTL
Outline: (§1)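 SPA competition binding with receptor-overexpressing membranes (CXCR2 or CXCR1, CXCR1 at twice the membrane amount) mixed with 2 mg/mL wheatgerm-agglutinin-coated SPA beads. Buffer was 25 mM HEPES, 3 mM MgCl2, pH 7.4; the membrane and bead mix was held on ice 5 min. Tracer was [125I]IL-8 from a 0.040 nM stock. Compounds were half-log serially diluted in DMSO. Plates were incubated 2 h at room temperature, protected from light, then counted by liquid scintillation.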

[2] = target: T2, C-X-C chemokine receptor type 1 (Homo sapiens, UniProt P25024); experiment: Displacement of [125I]IL-8 from human CXCR1 expressed in mouse BaF3 cells by liquid scintillation counting; assay type: cell-based; outline: as §1
T2 sequence (P25024 whole entry): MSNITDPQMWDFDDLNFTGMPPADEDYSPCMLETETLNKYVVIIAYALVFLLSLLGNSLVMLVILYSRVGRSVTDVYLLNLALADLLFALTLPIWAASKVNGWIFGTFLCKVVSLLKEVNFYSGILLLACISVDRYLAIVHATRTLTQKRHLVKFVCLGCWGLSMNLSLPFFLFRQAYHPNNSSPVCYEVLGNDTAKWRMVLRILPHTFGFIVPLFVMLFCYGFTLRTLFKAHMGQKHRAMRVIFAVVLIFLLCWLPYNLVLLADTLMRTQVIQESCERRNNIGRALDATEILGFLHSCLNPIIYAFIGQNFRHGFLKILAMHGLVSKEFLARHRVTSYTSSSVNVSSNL

[3] = species on record: Homo sapiens; experiment: Selectivity ratio of Ki for human CXCR1 to Ki for human CXCR2
Outline: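 Scintillation proximity binding assays on membranes over-expressing CXCR2 or CXCR1, with CXCR1 membranes at twice the CXCR2 membrane level. Membranes were premixed with 2 mg/mL wheatgerm-agglutinin SPA beads in 25 mM HEPES, 3 mM MgCl2, pH 7.4, 5 min on ice. Half-log serial DMSO dilutions were added with [125I]IL-8 (0.040 nM stock). Plates were kept 2 h at room temperature in the dark, then read by scintillation counting.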

[4] = Metabolic stability in human liver microsomes assessed as compound remaining at 1 uM after 120 mins; assay type: ADME, Microsome; details: read-out: Stability
[5] = Metabolic stability in human liver microsomes assessed as half life at 1 uM; assay type: ADME, Microsome
[6] = Metabolic stability in rat liver microsomes assessed as half life at 1 uM; assay type: ADME, Microsome

Row | Structure (SMILES) | IC50 [1] | Ki [1] | Ki [2] | Ratio Ki [3] | remaining at 2 h, 1 µM [4] | half-life at 1 µM [5] | half-life at 1 µM [6]
1 | CCN(Nc1c(Nc2cccc(C(=O)N(C)C)c2O)c(=O)c1=O)C(C)=O | 3.29 µM | 0.32 µM | > 12 µM | – | – | – | –
2 | CCN(Nc1c(Nc2cccc(C(=O)N(C)C)c2O)c(=O)c1=O)c1ccccn1 | – | 0.13 µM | 5.2 µM | 40 | > 50% | > 2 h | –
3 | CCN(Nc1c(Nc2cccc(C(=O)N(C)C)c2O)c(=O)c1=O)c1ccccc1 | – | 0.11 µM | 4.1 µM | 40 | > 50% | > 2 h | –
4 | CCNNc1c(Nc2cccc(C(=O)N(C)C)c2O)c(=O)c1=O | 5.49 µM | – | – | – | – | – | –
5 | CCN(Nc1c(Nc2cccc(C(=O)N(C)C)c2O)c(=O)c1=O)C(=O)c1ccc(F)cc1 | – | 0.26 µM | > 12 µM | > 46 | – | – | –
6 | CCN(Nc1c(Nc2cccc(C(=O)N(C)C)c2O)c(=O)c1=O)c1ccc(F)cc1 | – | 0.55 µM | > 12 µM | > 20 | – | – | –
7 | CCN(Cc1ccc(F)cc1)Nc1c(Nc2cccc(C(=O)N(C)C)c2O)c(=O)c1=O | – | 7.2 µM | > 12 µM | – | – | – | –
8 | CCN(CC)Nc1c(Nc2cccc(C(=O)N(C)C)c2O)c(=O)c1=O | 1.86 µM | 0.12 µM | 9.7 µM | 80 | > 50% | > 2 h | 1.4 h
9 | CCN(Nc1c(Nc2cccc(C(=O)N(C)C)c2O)c(=O)c1=O)c1ccc(OC)cc1 | – | 0.18 µM | 6.5 µM | 40 | – | – | –
